Activity calls are given as the source filed them. No cut-off for these calls is given here.
Assays:
[1] = biological target: T1, Prostaglandin G/H synthase 2 (Ovis aries) (UniProt P79208); test: Inhibition of ovine COX-2 assessed as using arachidonic acid as substrate at 10 uM preincubated for 5 mins prior to substrate addition measured after 2 hrs by enzyme immunoassay relative to control; conditions: in the assay text read “after 2 mins” for “after 2 hrs”
T1 sequence (whole entry): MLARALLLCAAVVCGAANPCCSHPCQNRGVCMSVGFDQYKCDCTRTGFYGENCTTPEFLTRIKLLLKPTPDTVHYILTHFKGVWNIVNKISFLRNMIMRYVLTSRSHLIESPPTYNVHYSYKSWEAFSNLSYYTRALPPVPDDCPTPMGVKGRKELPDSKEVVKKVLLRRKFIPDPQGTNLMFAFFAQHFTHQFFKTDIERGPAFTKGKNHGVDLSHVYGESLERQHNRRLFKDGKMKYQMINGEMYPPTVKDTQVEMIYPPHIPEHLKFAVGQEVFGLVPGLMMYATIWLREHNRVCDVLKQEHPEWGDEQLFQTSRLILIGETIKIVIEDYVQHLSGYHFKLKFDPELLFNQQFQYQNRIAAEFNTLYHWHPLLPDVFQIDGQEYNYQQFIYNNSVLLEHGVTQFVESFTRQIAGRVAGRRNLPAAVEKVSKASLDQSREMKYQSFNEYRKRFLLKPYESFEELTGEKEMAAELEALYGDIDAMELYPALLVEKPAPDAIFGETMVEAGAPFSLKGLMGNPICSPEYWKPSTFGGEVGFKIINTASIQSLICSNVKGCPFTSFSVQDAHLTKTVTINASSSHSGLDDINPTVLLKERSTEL
Method in brief: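 Ovine COX-1 or COX-2 with heme in 0.1 M Tris-HCl pH 8.0, 5 mM EDTA, 2 mM phenol; compound (0.001–100 µM final, DMSO stocks) preincubated 5 min at 37 °C, then arachidonic acid added, stopped with 1 M HCl after 2 min. PGF2α (SnCl2 reduction) quantified by competitive EIA at 412 nm; % inhibition vs controls; mean of two determinations.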

[2] = system: PC-3; test: Antiproliferative activity against human PC3 cells expressing PCDNA after 72 hrs by MTT assay; assay type: functional, cell-based; conditions: PC-3, 72 h
Method in brief: (§1)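 Cells (PC3 and its PCDNA- and SKP2-transfected lines, DU145) grown in RPMI 1640 with 10% FBS; G418 added for transfected lines. Exponential cells seeded 1 × 10⁴/well, 24 h at 37 °C, then fresh medium with compounds at several concentrations for 72 h. MTT 1–3 h at 37 °C, dissolved in 4% HCl/96% isopropanol, absorbance 570 nm. Triplicate per concentration; IC50 from dose–response curves.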

[3] = system: PC-3; test: Antiproliferative activity against human PC3 cells after 72 hrs by MTT assay; assay type: functional, cell-based; conditions: PC-3, 72 h; method in brief: as §1
[4] = system: PC-3; test: Antiproliferative activity against human PC3 cells expressing SKP2 after 72 hrs by MTT assay; assay type: functional, cell-based; conditions: PC-3, 72 h; method in brief: as §1
[5] = system: DU-145; test: Antiproliferative activity against human DU145 cells after 72 hrs by MTT assay; assay type: functional, cell-based; conditions: DU-145, 72 h; method in brief: as §1
[6] = biological target: T2, Prostaglandin G/H synthase 1 (Ovis aries) (UniProt P05979); test: Inhibition of ovine COX-1 assessed as using arachidonic acid as substrate at 10 uM preincubated for 5 mins prior to substrate addition […] by enzyme immunoassay relative to control
T2 sequence (whole entry): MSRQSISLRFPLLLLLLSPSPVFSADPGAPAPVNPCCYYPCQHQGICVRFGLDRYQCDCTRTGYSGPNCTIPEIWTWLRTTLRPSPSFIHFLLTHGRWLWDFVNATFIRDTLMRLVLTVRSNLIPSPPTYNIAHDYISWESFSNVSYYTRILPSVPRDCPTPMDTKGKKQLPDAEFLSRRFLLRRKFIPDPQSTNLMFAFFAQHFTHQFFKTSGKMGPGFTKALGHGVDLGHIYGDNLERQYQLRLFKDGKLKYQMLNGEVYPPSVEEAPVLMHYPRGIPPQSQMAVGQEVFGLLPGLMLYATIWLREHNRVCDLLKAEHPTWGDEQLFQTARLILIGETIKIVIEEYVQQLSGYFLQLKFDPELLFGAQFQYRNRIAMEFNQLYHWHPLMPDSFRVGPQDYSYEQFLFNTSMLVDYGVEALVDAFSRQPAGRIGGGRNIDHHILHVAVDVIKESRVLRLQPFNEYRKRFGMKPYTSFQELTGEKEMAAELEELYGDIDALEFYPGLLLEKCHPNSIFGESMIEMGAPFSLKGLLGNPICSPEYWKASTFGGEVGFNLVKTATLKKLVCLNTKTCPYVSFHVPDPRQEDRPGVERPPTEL

[7] = biological target: T1, Prostaglandin G/H synthase 2 (Ovis aries); test: Inhibition of ovine COX-2 assessed as using arachidonic acid as substrate at 10 uM preincubated for 5 mins prior to substrate addition measured after 2 mins by enzyme immunoassay relative to control

Structure (SMILES)	inhibition [1]	IC50 [2]	IC50 [3]	IC50 [4]	IC50 [5]	inhibition [6]	inhibition [7]
CS(=O)(=O)c1ccc(C2=C(c3ccccc3)C(=O)O/C2=C\c2ccc(Br)cc2)cc1	inactive	25.2 µM	> 50 µM	> 50 µM	> 50 µM	–	–
COC1(C)OC(=O)C(c2ccc(F)cc2)=C1c1ccc(S(C)(=O)=O)cc1 (centres undefined)	–	36.4 µM	> 50 µM	> 50 µM	> 50 µM	–	32.4%
COc1ccc(/C=C2\OC(=O)C(c3ccc(F)cc3)=C2c2ccc(S(C)(=O)=O)cc2)cc1	inactive	> 50 µM	–	> 50 µM	–	10.2%	–
CS(=O)(=O)c1ccc(C2=C(c3ccccc3)C(=O)OC2)cc1 [ROFECOXIB]	–	> 50 µM	200 µM	> 50 µM	200 µM	–	–
CS(=O)(=O)c1ccc(C2=C(c3ccc(F)cc3)C(=O)O/C2=C\c2cccc([N+](=O)[O-])c2)cc1	inactive	> 50 µM	–	> 50 µM	–	inactive	–
CS(=O)(=O)c1ccc(C2=C(c3ccccc3)C(=O)O/C2=C\c2ccc3c(c2)OCO3)cc1	–	37.2 µM	> 50 µM	50.6 µM	> 50 µM	–	24.6%
CS(=O)(=O)c1ccc(C2=C(c3ccccc3Cl)C(=O)O/C2=C\c2ccc(O)cc2)cc1	–	> 50 µM	–	> 50 µM	–	–	2.27%
CS(=O)(=O)c1ccc(C2=C(c3ccc(F)cc3)C(=O)O/C2=C\c2cccc3ccccc23)cc1	inactive	20 µM	> 50 µM	25.4 µM	> 50 µM	–	–
CS(=O)(=O)c1ccc(C2=C(c3ccc(F)cc3)C(=O)O/C2=C\c2ccc(Cl)cc2)cc1	inactive	> 50 µM	–	> 50 µM	–	–	–

Further lines, results first:

inhibition [1]	IC50 [2]	IC50 [3]	IC50 [4]	IC50 [5]	inhibition [6]	inhibition [7]	Structure (SMILES)
inactive	> 50 µM	> 50 µM	47.2 µM	> 50 µM	inactive	–	CN(C)c1ccc(/C=C2\OC(=O)C(c3ccc(F)cc3)=C2c2ccc(S(C)(=O)=O)cc2)cc1
14.9%	> 50 µM	> 50 µM	25.1 µM	> 50 µM	–	–	COc1cc(/C=C2\OC(=O)C(c3ccccc3Cl)=C2c2ccc(S(C)(=O)=O)cc2)ccc1O
19.5%	25.9 µM	> 50 µM	25.7 µM	> 50 µM	–	–	CS(=O)(=O)c1ccc(C2=C(c3ccc(F)cc3)C(=O)O/C2=C\c2ccc(O)cc2)cc1
–	37.1 µM	> 50 µM	20.3 µM	> 50 µM	–	–	COC1(C)OC(=O)C(c2ccccc2)=C1c1ccc(S(C)(=O)=O)cc1 (centres undefined)
inactive	> 50 µM	–	> 50 µM	–	14.6%	–	CS(=O)(=O)c1ccc(C2=C(c3ccccc3)C(=O)O/C2=C\c2ccc(Cl)cc2)cc1
36.6%	> 125 µM	> 50 µM	25.5 µM	> 50 µM	–	–	COc1cc(/C=C2\OC(=O)C(c3ccccc3)=C2c2ccc(S(C)(=O)=O)cc2)ccc1O
14.4%	25.9 µM	> 50 µM	> 50 µM	> 50 µM	–	–	CS(=O)(=O)c1ccc(C2=C(c3ccccc3)C(=O)O/C2=C\c2ccc(O)cc2)cc1
inactive	> 90 µM	–	> 100 µM	–	inactive	–	CS(=O)(=O)c1ccc(C2=C(c3ccccc3)C(=O)O/C2=C\c2cccc([N+](=O)[O-])c2)cc1
inactive	> 100 µM	–	> 100 µM	–	inactive	–	CS(=O)(=O)c1ccc(C2=C(c3ccccc3)C(=O)O/C2=C\c2ccco2)cc1
7.97%	> 50 µM	–	> 50 µM	–	inactive	–	CS(=O)(=O)c1ccc(C2=C(c3ccccc3Cl)C(=O)OC2)cc1
4.49%	> 50 µM	> 50 µM	30.1 µM	> 50 µM	–	–	CN(C)c1ccc(/C=C2\OC(=O)C(c3ccccc3Cl)=C2c2ccc(S(C)(=O)=O)cc2)cc1

— ChEMBL document CHEMBL2401696, “Stereoselective synthesis and anti-proliferative effects on prostate cancer evaluation of 5-substituted-3,4-diphenylfuran-2-ones” (Eur J Med Chem, 2013)
